# bCat KO growth: beta-catenin-lacking colon tumor cell growth suppression | HCT116 beta-catenin knockout viability, CellTiter-Glo, 60 h; stronger effect = lower value | viability, % at 10 µM | 140,000 tested, 1.5% active;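 active = viability at or under a set limit, the compound median less 4 SD, cut at about 6% in these data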;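 also: 0% = Hyamine 1622 control at 20 µM and 100% = untreated cell control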
# HCT116 PTEN-null: growth suppressors of cells with PTEN tumor suppressor deletion | viability, % at 10 µM | AID 827 | HCT116 PTEN-null viability, CellTiter-Glo, 60 h; stronger effect = lower value | 140,000 tested, 1.2% active;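 active = viability at or below a set limit, 4 SD under the median of all tested compounds, cut at about 3.7% in these data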;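 also: PTEN knockout HCT116 line with beta catenin targeted HCT116 as companion control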
# HUVEC prolif 384: inhibitors of human endothelial cell proliferation | HUVEC proliferation, CellTiter-Glo luminescence, 72 h; stronger effect = lower value | viability, % at 10 µM (by protocol) | 86,000 tested, 1.1% active | AID 648;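 active = viability at or below 30%; inactive = viability above 30%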;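 also: 100% = median luminescence of DMSO-only cell control wells on each plate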
# H69AR growth 86K: growth inhibitors of human H69AR lung tumor cells | H69AR lung tumor viability, ATP luminescence, 72 h; stronger effect = lower value | viability, % at 10 µM | 85,000 tested, 6% active | AID 598;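 active = viability at or below 40%; inactive = viability above 40%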;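 also: multidrug resistant small cell line overexpressing MRP-1 efflux transporter; 100% = mean luminescence of untreated control wells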
# Fibroblast inh: blocks proliferation of human lung fibroblasts | LL 47 human lung fibroblast viability, ATP luminescence; stronger effect = lower value | viability, % at 10 µM | 85,000 tested, 1.1% active | AID 719;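 active = viability at or below 50% in the single dose screen; inactive = viability above 50%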;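 also: compound exposure lasted 72 h before the ATP readout; 100% = median luminescence of untreated cell-only wells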
#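 test system = LL 47 human lung fibroblasts | amount = 1,150 fibroblasts seeded per well | medium = 15% FBS in IMEM | times = overnight cell rest, 72 h compound treatment at 37 °C | measured by = CellTiter-Glo luminescence measuring cellular ATP | read-out = viability percentage against median untreated-cell control | benchmarks = cell-only wells, no compound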
# The depositor's hits bear a star; x = not tested or not shown. This excerpt belongs to a sample that is enriched for hits.
SMILES,bCat KO growth,HCT116 PTEN-null,HUVEC prolif 384,H69AR growth 86K,Fibroblast inh
O=C(NCCSCc1ccc(Cl)cc1Cl)c1ccc(CN2CCOCC2)cc1,22,38,x,x,x
CCOC(=O)c1cc2oc(C(c3nnnn3C3CCCCC3)N3CCOCC3)cc2[nH]1 (centres undefined),38,34,75,9.8*,94
COc1ccccc1CN=Cc1[nH]c2ccc(Br)c(Cl)c2c1O,20,58,71,25*,95
Clc1ccc(C2=C3CCCCn4c(-c5ccccc5)c[n+](c43)C2)cc1,6,5,18*,36*,42*
CCc1ccc2[nH]c3nc(SCc4nnc(-c5ccc(C)cc5)o4)nnc3c2c1,55,46,36,9.4*,44*
COc1cc(Br)cc2cc(C(=O)OC3CCN(C)CC3)c(=O)oc12,x,x,95,36*,101
CCc1ccc(CCC(=O)Nc2ccccc2C(=O)O)o1,86,89,84,92,104
O=C(CCCc1c[nH]c2ccccc12)N1CCN(c2ccc(N3CCOCC3)nn2)CC1,92,92,108,76,107
O=C(Nc1ccc2oc(-c3cccc(F)c3)nc2c1)c1ccccc1F,7,2.4*,64,49,103
O=C(Nc1ccc2nc3ccccc3nc2c1)c1ccccc1,84,92,x,x,x
O=C(Nc1ccc(F)cc1)Nc1cc(OCC(F)(F)F)cc(OCC(F)(F)F)c1,5.5*,3.7*,x,x,x
Cc1ccsc1/C=N/n1c(-c2cccnc2)n[nH]c1=S,99,102,x,x,x
O=C(Nc1ccccc1)c1ccc(OC(=O)c2cc3ccccc3o2)cc1,89,95,75,89,93
CCOC(=O)c1ccc(Nc2ccc(-c3ccc(OC)c(OC)c3)nn2)cc1,76,73,56,32*,98
CC(C)N1CCC2(CC1)N=C(c1ccc3c(c1)OCO3)CC(c1cc(Cl)ccc1O)N2 (centres undefined),2.5*,2.9*,30*,1.5*,5.9*
CCOC(=O)c1[nH]c(C)c(C(=O)Nc2ccccc2F)c1C,23,20,56,23*,64
COc1ccc(OC)c(Nc2nc(-c3sc(NC(=O)C(C)(C)C)nc3C)cs2)c1,82,62,x,x,x
Fc1ccc2nc3n(c2c1F)CCCCCC3,104,96,89,93,x
C/C(CC(C)(C)C1CCCCC1)=N\NC(N)=S,4.6*,13,59,24*,75
Cc1c(C(=O)N2CCc3ccccc3C2)sc2nc(-c3ccccc3)cn12,89,93,87,68,102
Cc1nn(CC#N)c(=O)n1-c1cccc(F)c1,97,99,95,98,94
CC(Oc1ccc(Cl)cc1Cl)c1nc(-c2ccc(NC(=O)c3cccnc3)cc2)no1 (centres undefined),15,11,72,6.3*,87
CNC(=O)c1c(O)c2cccc3c2n(c1=O)CC3,x,x,102,103,95
O=C(CSc1nnc(SCC(=O)NCc2ccc3c(c2)OCO3)s1)NCc1ccc2c(c1)OCO2,101,103,x,x,x
CCN(C(=O)c1coc(=O)c(Br)c1)c1ccc2c(c1)OCO2,83,85,77,2.0*,92
SMILES,bCat KO growth,HCT116 PTEN-null,HUVEC prolif 384,H69AR growth 86K,Fibroblast inh
CN1CC(c2ccc(Cl)c(Cl)c2)[C@@]2(COc3ccccc3C2=O)[C@@]12C(=O)Nc1ccccc12 (some centres undefined),4.7*,2.9*,x,x,x
CCOc1cc(/C=N/NC(=O)CSc2nnc(C)s2)ccc1OCc1ccccc1Cl,55,44,x,x,x
Cn1c(-c2ccc(C=O)s2)nc2c3ccccc3c3ccccc3c21,25,7,60,18*,89
COc1ccc(-n2nc(C(=O)NCc3ccco3)c3c4ccccc4n(C)c3c2=O)cc1Cl,67,60,63,25*,34*
O=C(NCCN1CCOCC1)c1csc2c1CCCC2,94,102,90,96,94
O=C(COc1ccccc1)N1CCN(c2ncnc3c2cnn3-c2ccccc2)CC1,85,83,115,40*,96
Cc1cc(C)c(COCc2cc(/C=N/O)c(C)cc2C)cc1/C=N/O,50,61,74,18*,91
COc1ccc2ccccc2c1/C=N\n1c(C)cc(C)c(C(N)=O)c1=O,113,102,x,x,x
CCCC(=O)C1=C(O)C(C(=O)OC)C(C)(C)CC1=Nc1ccc(N)cc1 (centres undefined),89,87,95,81,97
O=C(CC(=O)c1ccccc1O)c1ccc(F)cc1,54,46,x,x,x
Cc1nn(-c2ccccc2)c2c1C(c1ccc(O)c(O)c1)N1C(=N2)C(Nc2ccccc2)=Nc2ccccc21 (centres undefined),1.1*,1.2*,13*,21*,39*

# Compound activity as filed in PubChem BioAssay.
